From ChEMBL document CHEMBL4834470, “Lathyrane Diterpenoids as Novel hPXR Agonists: Isolation, Structural Modification, and Structure-Activity Relationships” (ACS Med Chem Lett, 2021)

These molecules were tested against T1, PXR (NR1I2); CYP3A4 promoter reporter (Homo sapiens, UniProt O75469) (assay: Agonist activity at human PXR transfected in human HEK293T cells co-transfected with CYP3A4-Luc plasmid at 10 uM incubated for 24 hrs by dual-luciferase reporter gene assay relative to control).
T1 sequence (O75469 whole entry): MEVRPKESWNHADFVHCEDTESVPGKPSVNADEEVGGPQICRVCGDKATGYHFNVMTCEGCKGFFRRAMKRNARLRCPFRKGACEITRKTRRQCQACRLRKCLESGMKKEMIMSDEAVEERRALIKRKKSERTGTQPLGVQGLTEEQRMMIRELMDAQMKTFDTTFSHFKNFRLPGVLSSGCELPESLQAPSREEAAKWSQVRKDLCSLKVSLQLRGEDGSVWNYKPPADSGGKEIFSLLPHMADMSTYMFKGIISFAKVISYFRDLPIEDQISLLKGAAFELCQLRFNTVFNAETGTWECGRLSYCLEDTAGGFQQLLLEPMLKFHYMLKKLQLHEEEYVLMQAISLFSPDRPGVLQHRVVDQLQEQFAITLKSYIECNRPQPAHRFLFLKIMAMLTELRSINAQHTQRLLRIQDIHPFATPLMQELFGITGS

Compound | fold induction at 24 h, 10 µM
CC(=O)O[C@@H]1[C@H]2[C@@H](OC(=O)c3ccccc3)[C@@H](C)C[C@]2(OC(C)=O)C(=O)/C(C)=C/[C@@H]2[C@H](CC[C@H]1C)C2(C)C | 4.9
C=C1[C@H](OC(=O)c2cccnc2)C[C@H]2[C@@H](/C=C(\C)C(=O)[C@@]3(OC(C)=O)C[C@H](C)[C@H](OC(=O)c4ccccc4)[C@@H]3[C@H]1OC(C)=O)C2(C)C | 6.9
CC(=O)O[C@H]1[C@@H](C)[C@H](OC(=O)c2ccccc2)C[C@H]2[C@@H](C[C@@H](C)C(=O)[C@@]3(OC(C)=O)C[C@H](C)[C@H](OC(=O)c4ccccc4)[C@H]13)C2(C)C | 3.4

What follows are molecules tested on HEK-293T (assay: Cytotoxicity against human HEK293T cells assessed as reduction in cell viability at 10 uM measured after 24 hrs by CCK8 assay).
Format: cell-based

Compound | Activity
C=C1[C@H](OC(=O)c2ccccc2)C[C@H]2[C@@H](/C=C(\C)[C@H](OC(C)=O)[C@@]3(O)C[C@H](C)[C@H](OC(=O)c4ccccc4)[C@@H]3[C@H]1OC(C)=O)C2(C)C | Non-Toxic
C=C1CC[C@H]2[C@@H](/C=C(\C)C(=O)[C@@]3(OC(C)=O)C[C@H](C)[C@H](OC(=O)/C=C/c4ccccc4)[C@@H]3[C@H]1O)C2(C)C | Toxic
C=C1CC[C@H]2[C@@H](/C=C(\C)C(=O)[C@@]3(O)C[C@H](C)[C@H](O)[C@@H]3[C@H]1O)C2(C)C | Non-Toxic
C=C1CC[C@H]2[C@@H](/C=C(\C)C(=O)[C@@]3(OC(C)=O)C[C@H](C)[C@H](OC(=O)c4cccnc4)[C@@H]3[C@H]1OC(C)=O)C2(C)C | Non-Toxic
CC(=O)O[C@]12C[C@H](C)[C@H](OC(=O)c3ccccc3)[C@@H]1/C=C(\CO)C(=O)C[C@H]1[C@@H](/C=C(\C)C2=O)C1(C)C | Non-Toxic
C=C1CC[C@H]2[C@@H](C[C@@H](C)C(=O)[C@@]3(OC(C)=O)C[C@H](C)[C@H](OC(=O)c4ccccc4)[C@@H]3[C@H]1OC(C)=O)C2(C)C | Non-Toxic
CC(=O)OC/C1=C/C[C@H]2[C@@H](/C=C(\C)C(=O)[C@@]3(OC(C)=O)C[C@H](C)[C@H](OC(=O)c4ccccc4)[C@@H]3[C@H]1OC(C)=O)C2(C)C | Non-Toxic
CC(=O)O[C@@H]1[C@H]2[C@@H](OC(=O)c3ccccc3)[C@@H](C)C[C@]2(OC(C)=O)C(=O)/C(C)=C/[C@@H]2[C@H](CC[C@H]1C)C2(C)C | Non-Toxic
C=C1CC[C@H](C(C)(C)O)/C=C/C(C)=C\[C@@]2(O)C[C@H](C)[C@H](OC(=O)c3ccccc3)[C@@H]2[C@H]1OC(C)=O | Non-Toxic
CC(=O)O[C@]12C[C@H](C)[C@H](OC(=O)c3cccnc3)[C@@H]1[C@H]1O[C@@]1(C)CC[C@H]1[C@@H](/C=C(\C)C2=O)C1(C)C | Non-Toxic
C=C1[C@H](OC(=O)c2ccccc2)C[C@H]2[C@@H](/C=C(\C)C(=O)[C@@]3(O)C[C@H](C)[C@H](OC(=O)c4ccccc4)[C@@H]3[C@H]1OC(C)=O)C2(C)C | Non-Toxic
C=C1[C@H](OC(=O)c2cccs2)C[C@H]2[C@@H](/C=C(\C)C(=O)[C@@]3(O)C[C@H](C)[C@H](O)[C@@H]3[C@H]1O)C2(C)C | Non-Toxic
C=C1CC[C@H](C(C)(C)OC)/C=C/C(C)=C\[C@@]2(O)C[C@H](C)[C@H](OC(=O)c3ccccc3)[C@@H]2[C@H]1OC(C)=O | Non-Toxic
C=C1[C@H](OC(=O)c2cccnc2)C[C@H]2[C@@H](/C=C(\C)C(=O)[C@@]3(OC(C)=O)C[C@H](C)[C@H](OC(=O)c4ccccc4)[C@@H]3[C@H]1OC(C)=O)C2(C)C | Non-Toxic
C=C1[C@H](OC(C)=O)C[C@H]2[C@@H](/C=C(\C)C(=O)[C@@]3(O)C[C@H](C)[C@H](O)[C@@H]3[C@H]1O)C2(C)C | Non-Toxic
C/C1=C\[C@@H]2[C@H](CC(=O)/C(COC(=O)c3ccccc3)=C/[C@H]3[C@@H](O)[C@@H](C)C[C@]3(O)C1=O)C2(C)C | Non-Toxic
C=C1CC[C@H]2[C@@H](/C=C(\C)C(=O)[C@@]3(O)C[C@H](C)[C@H](O)[C@@H]3C1=O)C2(C)C | Toxic

Compound | Activity
C=C1CC[C@H]2[C@@H](/C=C(\C)C(=O)[C@@]3(OC(C)=O)C[C@H](C)[C@H](OC(=O)c4ccccc4)[C@@H]3[C@H]1OC(C)=O)C2(C)C | Non-Toxic
CC(=O)OC/C1=C/C[C@H]2[C@@H](/C=C(\C)C(=O)[C@@]3(O)C[C@H](C)[C@H](OC(C)=O)[C@@H]3[C@H]1OC(C)=O)C2(C)C | Non-Toxic
CC(=O)O[C@H]1[C@@H](C)[C@H](OC(=O)c2ccccc2)C[C@H]2[C@@H](C[C@@H](C)C(=O)[C@@]3(OC(C)=O)C[C@H](C)[C@H](OC(=O)c4ccccc4)[C@H]13)C2(C)C | Non-Toxic
C=C1CC[C@H]2[C@@H](/C=C(\C)C(=O)[C@@]3(OC(C)=O)C[C@H](C)[C@H](OC(=O)/C=C/c4ccccc4)[C@@H]3[C@H]1OC(C)=O)C2(C)C | Non-Toxic
C=C1[C@H](OC(=O)c2ccccc2)C[C@H]2[C@@H](/C=C(\C)C(=O)[C@@]3(O)C[C@H](C)[C@H](O)[C@@H]3[C@H]1OC(=O)c1ccccc1)C2(C)C | Non-Toxic
C=C1CC[C@H]2[C@@H](/C=C(\C)C(=O)[C@@]3(OC(C)=O)C[C@H](C)[C@H](O)[C@@H]3[C@H]1OC(=O)/C=C/c1ccccc1)C2(C)C | Toxic
C=C1[C@H](OC(=O)c2ccccc2)C[C@H]2[C@@H]([C@H]3O[C@]3(C)C(=O)[C@@]3(OC(C)=O)C[C@H](C)[C@H](OC(=O)c4ccccc4)[C@@H]3[C@H]1OC(C)=O)C2(C)C | Non-Toxic
C=C1[C@H](O)C[C@H]2[C@@H](/C=C(\C)C(=O)[C@@]3(OC(C)=O)C[C@H](C)[C@H](OC(=O)c4ccccc4)[C@@H]3[C@H]1OC(C)=O)C2(C)C | Non-Toxic
C=C1[C@H](OC(=O)c2ccccc2)C[C@H]2[C@@H](/C=C(\C)C(=O)[C@@]3(OC(C)=O)C[C@H](C)[C@H](OC(=O)c4ccccc4)[C@@H]3[C@H]1OC(C)=O)C2(C)C | Non-Toxic
C=C1[C@H](O)C[C@H]2[C@@H](/C=C(\C)C(=O)[C@@]3(O)C[C@H](C)[C@H](O)[C@@H]3[C@H]1O)C2(C)C | Non-Toxic
C=C1[C@H](OC(C)=O)C[C@H]2[C@@H](/C=C(\C)C(=O)[C@@]3(O)C[C@H](C)[C@H](OC(C)=O)[C@@H]3[C@H]1OC(C)=O)C2(C)C | Non-Toxic
C=C1[C@H](OC(=O)c2ccco2)C[C@H]2[C@@H](/C=C(\C)C(=O)[C@@]3(O)C[C@H](C)[C@H](O)[C@@H]3[C@H]1O)C2(C)C | Non-Toxic
C=C(C)[C@@H]1/C=C/C(C)=C\[C@@]2(O)C[C@H](C)[C@H](OC(=O)c3ccccc3)[C@@H]2[C@@H](OC(C)=O)C(=C)CC1 | Non-Toxic
C=C1C(=O)C[C@H]2[C@@H](/C=C(\C)C(=O)[C@@]3(OC(C)=O)C[C@H](C)[C@H](OC(=O)c4ccccc4)[C@@H]3[C@H]1OC(C)=O)C2(C)C | Toxic
C=C1CC[C@H]2[C@@H]([C@@H]3O[C@]4(C=C3C)C[C@H](C)[C@H](OC(=O)c3ccccc3)[C@@H]4[C@H]1OC(C)=O)C2(C)C | Non-Toxic
CC(=O)O[C@@H]1[C@H]2[C@@H](OC(=O)c3ccccc3)[C@@H](C)C[C@]2(OC(C)=O)C(=O)[C@@]2(C)O[C@@H]2[C@@H]2[C@H](C[C@@H](OC(=O)c3ccccc3)[C@]13CO3)C2(C)C | Non-Toxic

Each molecule was assayed against T2, Nuclear receptor subfamily 1 group I member 2 (Homo sapiens, UniProt O75469) (assay: Agonist activity at PXR in human HepaRG cells assessed as upregulation of CYP2B6 mRNA expression at 10 uM by RT-qPCR analysis).
T2 sequence (O75469 whole entry): T1 sequence (O75469 whole entry)
Format: cell-based
Outline: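 HepaRG cells exposed to test agents at 10 μM, with rifampicin (10 μM) as reference agonist. CYP2B6 mRNA quantified by RT-qPCR, normalized to β-ACTIN housekeeping gene. Mean ± SD, n = 3.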

Compound | Activity
C=C1[C@H](OC(=O)c2cccnc2)C[C@H]2[C@@H](/C=C(\C)C(=O)[C@@]3(OC(C)=O)C[C@H](C)[C@H](OC(=O)c4ccccc4)[C@@H]3[C@H]1OC(C)=O)C2(C)C | Active
